Measurements from ChEMBL document CHEMBL1140080, “Adamantyl-substituted retinoid-derived molecules that interact with the orphan nuclear receptor small heterodimer partner: effects of replacing the 1-adamantyl or hydroxyl group on inhibition of cancer cell growth, induction of cancer cell apoptosis, and inhibition of SRC homology 2 …” (J Med Chem, 2008).
pIC50: −log10 of the molar value.

Columns and labels:
[1] = molecular target: T1, Nuclear receptor subfamily 0 group B member 2 (Homo sapiens) (UniProt Q15466); assay: Displacement of [5,5'-3H2]AHPN from human recombinant GST-SHP at 50 uM by liquid scintillation counting relative to 3-Cl-AHPC
T1 sequence (whole entry): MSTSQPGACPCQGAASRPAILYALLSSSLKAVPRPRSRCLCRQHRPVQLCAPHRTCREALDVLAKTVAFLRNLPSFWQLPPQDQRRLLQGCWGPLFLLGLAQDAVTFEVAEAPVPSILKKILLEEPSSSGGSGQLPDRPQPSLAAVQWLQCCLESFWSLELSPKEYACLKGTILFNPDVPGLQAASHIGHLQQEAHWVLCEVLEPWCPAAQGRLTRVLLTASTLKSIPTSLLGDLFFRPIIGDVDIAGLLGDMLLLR
Summary of the method: (§1)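 Recombinant GST–human SHP was bound to glutathione–Sepharose beads and incubated 2 h with 5 nM [5,5′-3H2]AHPN with or without competitor (1.0, 5.0 or 50 μM). Beads were washed twice and counted. Displacement was expressed relative to 50 μM 3-Cl-AHPC set as 100%.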

[2] = molecular target: T2, Tyrosine-protein phosphatase non-receptor type 11 (Homo sapiens, UniProt Q06124); assay: Inhibition of SHP2 overexpressed in human KG1 cells; format: cell-based, KG-1
T2 sequence (Q06124 whole entry): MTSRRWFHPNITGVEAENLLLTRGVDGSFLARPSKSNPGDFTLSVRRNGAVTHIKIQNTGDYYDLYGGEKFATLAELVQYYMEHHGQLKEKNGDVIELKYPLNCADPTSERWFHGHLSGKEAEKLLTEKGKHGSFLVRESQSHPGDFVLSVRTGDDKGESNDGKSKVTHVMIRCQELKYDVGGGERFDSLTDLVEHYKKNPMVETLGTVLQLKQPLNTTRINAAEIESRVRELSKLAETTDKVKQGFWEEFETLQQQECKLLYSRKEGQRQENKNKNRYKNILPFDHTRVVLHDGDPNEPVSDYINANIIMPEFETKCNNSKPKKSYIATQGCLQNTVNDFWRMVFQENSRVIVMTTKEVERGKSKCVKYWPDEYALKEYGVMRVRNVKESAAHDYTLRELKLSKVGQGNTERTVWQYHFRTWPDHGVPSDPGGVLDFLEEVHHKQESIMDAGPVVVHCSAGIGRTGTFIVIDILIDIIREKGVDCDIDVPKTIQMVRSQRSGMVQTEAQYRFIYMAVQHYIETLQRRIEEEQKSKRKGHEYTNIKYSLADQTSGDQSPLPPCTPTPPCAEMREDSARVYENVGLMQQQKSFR
Summary of the method: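 Shp-2 PTP activity was measured as hydrolysis of the fluorogenic substrate 6,8-difluoro-4-methylumbelliferyl phosphate in the presence of analogue in Me2SO or Me2SO alone (final concentration 5%).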

KG-1 [3] = assay: Induction of apoptosis in human KG1 cells at 1.0 uM […] by acridine orange staining; format: functional
KG-1 [4] = assay: Induction of apoptosis in human KG1 cells after 48 hrs by acridine orange staining; format: functional, cell-based; conditions: KG-1, 48 h
[5] = Antiproliferative activity against human KG1 AML cells after 48 hrs by MTT assay; format: functional, cell-based; conditions: in the assay text read “by hemocytometer cell counting” for “by MTT assay”
Summary of the method: (§2)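 KG-1 cells in 5% FBS medium attached overnight, then treated 48 h with analogue in Me2SO or Me2SO alone (final 0.1%). Cells were harvested and counted by hemocytometer in triplicate wells. Highest concentration evaluated was 5 μM.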

DU-145 [6] = assay: Antiproliferative activity against human DU145 cells after 72 hrs by MTT assay; format: functional, cell-based; conditions: DU-145, 72 h
Summary of the method: (§3)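 Cells attached for 24 h, then exposed 72 h to analogue in Me2SO or Me2SO alone (final Me2SO 0.1%), with media and compound renewed after 48 h. Viable cells were measured by MTS tetrazolium reduction in three replicates. Top concentration tested per compound was 2.5, 5, 10, 20 or 100 μM.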

MDA-MB-231 [7] = assay: Antiproliferative activity against human MDA-MB-231 cells after 72 hrs by MTT assay; format: functional, cell-based; conditions: MDA-MB-231, 72 h; summary of the method: as §3
[8] = Antiproliferative activity against human H292 cells after 72 hrs by MTT assay; format: functional, cell-based; conditions: NCI-H292, 72 h; summary of the method: as §3
[9] = Antiproliferative activity against human KG1 AML cells at 5 uM after 48 hrs by MTT assay; format: functional; conditions: in the assay text read “by hemocytometer cell counting” for “by MTT assay”; summary of the method: as §2
DU-145 [10] = assay: Antiproliferative activity against human DU145 cells at 5 uM after 72 hrs by MTT assay; format: functional; conditions: DU-145, 72 h; summary of the method: as §3
MDA-MB-231 [11] = assay: Antiproliferative activity against human MDA-MB-231 cells at 5 uM after 72 hrs by MTT assay; format: functional; conditions: MDA-MB-231, 72 h; summary of the method: as §3
[12] = Antiproliferative activity against human H292 cells at 5 uM after 72 hrs by MTT assay; format: functional; conditions: NCI-H292, 72 h; summary of the method: as §3
[13] = molecular target: T3, Nuclear receptor subfamily 0 group B member 2 (Homo sapiens, UniProt Q15466); assay: Displacement of [5,5'-3H2]AHPN from human recombinant GST-SHP by liquid scintillation counting relative to 3-Cl-AHPC; summary of the method: as §1
T3 sequence (Q15466 whole entry): T1 sequence (whole entry)

KG-1 [14] = assay: Induction of apoptosis in human KG1 cells at 5.0 uM […] by acridine orange staining; format: functional
KG-1 [15] = assay: Induction of apoptosis in human KG1 cells at 25 uM […] by acridine orange staining; format: functional
[16] = Antiproliferative activity against human H292 cells at 10 uM after 72 hrs by MTT assay; format: functional; conditions: NCI-H292, 72 h; summary of the method: as §3
DU-145 [17] = assay: Antiproliferative activity against human DU145 cells at 10 uM after 72 hrs by MTT assay; format: functional; conditions: DU-145, 72 h; summary of the method: as §3
MDA-MB-231 [18] = assay: Antiproliferative activity against human MDA-MB-231 cells at 10 uM after 72 hrs by MTT assay; format: functional; conditions: MDA-MB-231, 72 h; summary of the method: as §3
[19] = Antiproliferative activity against human H292 cells at 100 uM after 72 hrs by MTT assay; format: functional; conditions: NCI-H292, 72 h; summary of the method: as §3
DU-145 [20] = assay: Antiproliferative activity against human DU145 cells at 100 uM after 72 hrs by MTT assay; format: functional; conditions: DU-145, 72 h; summary of the method: as §3
MDA-MB-231 [21] = assay: Antiproliferative activity against human MDA-MB-231 cells at 100 uM after 72 hrs by MTT assay; format: functional; conditions: MDA-MB-231, 72 h; summary of the method: as §3
[22] = Induction of apoptosis in human HL60R cells at 0.1 uM after 24 hrs by acridine orange staining; format: functional
Summary of the method: (§4)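 KG-1, HL-60R (24 h) or MDA-MB-231 (96 h) cells in 5% FBS medium attached overnight, then were treated with analogue in Me2SO or vehicle (final 0.1% Me2SO). Apoptotic cells were scored by acridine orange staining on at least three replicates. Tested concentrations were 0.1–5.0 μM, plus 25 μM for KG-1.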

[23] = Induction of apoptosis in human HL60R cells at 1.0 uM after 24 hrs by acridine orange staining; format: functional; summary of the method: as §4
MDA-MB-231 [24] = assay: Induction of apoptosis in human MDA-MB-231 cells at 1.0 uM after 96 hrs by acridine orange staining; format: functional; summary of the method: as §4
MDA-MB-231 [25] = assay: Induction of apoptosis in human MDA-MB-231 cells at 2.0 uM after 96 hrs by acridine orange staining; format: functional; summary of the method: as §4
[26] = Growth inhibition of human HL60R cells at 0.1 uM after 24 hrs by hemocytometer; format: functional; conditions: read-out: GI
Summary of the method: (§5)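 HL-60R cells in medium with 5% FBS attached overnight, then received analogue in Me2SO or vehicle (final Me2SO 0.1%) for 24 h. Cells were harvested and counted in triplicate wells with a hemocytometer.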

[27] = Growth inhibition of human HL60R cells at 1.0 uM after 24 hrs by hemocytometer; format: functional; conditions: read-out: GI; summary of the method: as §5
[28] = Growth inhibition of HMVE cells after 72 hrs by alamar blue method; format: cell-based; conditions: Homo sapiens
[29] = Growth inhibition of HMVE cells at 0.5 uM after 72 hrs by alamar blue method; format: cell-based; conditions: human, HMVE cells; read-out: GI

Row | SMILES | Activity [1] | pIC50 [2] | Activity (KG-1 [3]) | pIC50 (KG-1 [4]) | pIC50 [5] | pIC50 (DU-145 [6]) | pIC50 (MDA-MB-231 [7]) | pIC50 [8] | Activity [9] | inhibition at 5 µM (DU-145 [10]) | inhibition at 5 µM (MDA-MB-231 [11]) | inhibition at 5 µM [12] | pIC50 [13] | Activity (KG-1 [14]) | inhibition at 10 µM [16] | inhibition at 10 µM (DU-145 [17]) | inhibition at 10 µM (MDA-MB-231 [18]) | further results
1 | Nc1ccc(-c2ccc(/C=C/C(=O)O)cc2Cl)cc1C12CC3CC(CC(C3)C1)C2 | 61% | 5.74 | 10% | 5.03 | 5.30 | 5.89 | 5.40 | 5.22 | 50% | 79% | 61% | 45% |  |  |  |  |  | 
2 | CC12CC3CC(C)(C1)CC(c1cc(-c4ccc(/C=C/C(=O)O)cc4Cl)ccc1O)(C3)C2 | 103% | 5.64 | 0% | 4.87 | < 5.30 | < 5.30 | < 5.30 | 5.44 | 0% | 23% | 7% | 66% | 6.30 | 0% |  |  |  | Activity (KG-1 [15]): 83%
3 | Cc1cccc(C)c1-c1cc(-c2ccc(/C=C/C(=O)O)cc2Cl)ccc1O |  | 4.70 | 0% |  | < 5.30 | < 5.00 | < 5.00 | < 5.00 | 0% |  |  |  |  | 0% | 0% | 4% | 0% | 
4 | O=C(O)/C=C/c1ccc(-c2ccc(F)cc2)c(Cl)c1 |  | 3.30 | 0% |  | < 5.30 | < 4.00 | < 4.00 | 4.33 | 7% |  |  |  |  | 0% | 18% | 15% | 0% | inhibition at 100 µM [19]: 60%; inhibition at 100 µM (DU-145 [20]): 23%; inhibition at 100 µM (MDA-MB-231 [21]): 9%
5 | CC(=O)Nc1ccc(-c2ccc(/C=C/C(=O)O)cc2Cl)cc1C12CC3CC(CC(C3)C1)C2 | 47% | 5.34 | 3% |  | < 5.30 | 5.30 | < 5.30 | < 5.30 | 25% | 8% | -5% | 13% |  | 7% |  |  |  | 
6 | O=C(O)/C=C/c1ccc(-c2ccc(F)c(C34CC5CC(CC(C5)C3)C4)c2)c(Cl)c1 | 90% | 5.68 | 0% |  | < 5.30 | 4.80 | 4.17 | 5.22 | 0% |  |  |  | 6.00 | 0% |  |  |  | inhibition at 100 µM [19]: 95%; inhibition at 100 µM (DU-145 [20]): 84%; inhibition at 100 µM (MDA-MB-231 [21]): 83%
7 | O=C(O)c1ccc2cc(-c3cccc(C45CC6CC(CC(C6)C4)C5)c3)ccc2c1 |  |  |  |  |  |  |  |  |  |  |  |  |  |  |  |  |  | Activity [22]: 2%; Activity [23]: 2%; Activity (MDA-MB-231 [24]): 2%; Activity (MDA-MB-231 [25]): 7%; inhibition of growth at 0.1 µM [26]: 4%; inhibition of growth at 1 µM [27]: 8%; pIC50 [28]: < 6.30; inhibition at 72 h, 0.5 µM [29]: 36%
8 | CC(C)(C)C#Cc1cc(-c2ccc(/C=C/C(=O)O)cc2Cl)ccc1O |  | 6.35 | 0% |  | < 5.30 | < 5.00 | < 5.00 | < 5.00 | 22% |  |  |  |  | 0% | 14% | 13% | 4% | 
9 | O=C(O)/C=C/c1ccc(-c2ccc(O)c(C34CC5CC(CC3C5)C4)c2)c(Cl)c1 | 85% | 5.41 | 2% | 3.64 | 6.04 | 5.10 | 5.01 | 5.17 | 94% |  |  |  |  | 16% | 69% | 59% | 51% | 
10 | CCC(CC)(CC)c1cc(-c2ccc(/C=C/C(=O)O)cc2Cl)ccc1O | 90% | 5.27 | 3% |  | < 5.30 | < 5.30 | < 5.30 | < 5.30 | 0% | 2% | 2% | 5% | 5.10 | 4% |  |  |  | Activity (KG-1 [15]): 14%
